Source: ChEMBL document CHEMBL1157211, “Carbamoyl tetrazoles as inhibitors of endocannabinoid inactivation: a critical revisitation” (Eur J Med Chem, 2008)

Columns and labels:
[1] = Inhibition of MAGL mediated [14C]2-arachidonoyl glycerol hydrolysis in african green monkey COS cells; format: cell-based; settings: Chlorocebus aethiops
How it was run: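 The 10,000 g cytosolic fraction of COS cells overexpressing DAGLα was used as the MAGL source. It was incubated with radiolabelled synthetic 2-arachidonoylglycerol (1.0 mCi/mmol) in 50 mM Tris-HCl, pH 7.0, at 37 °C for 20 min. Lipids were then extracted with 2 volumes of chloroform/methanol 2:1 and lyophilized.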

[2] = target: T1, Diacylglycerol lipase-alpha (Homo sapiens, UniProt Q9Y4D2); experiment: Inhibition of human recombinant DAGLalpha mediated sn-1-[14C]oleoyl-2-arachidonoyl-glycerol hydrolysis to 2-AG overexpressed in COS cells after 20 mins; format: cell-based
T1 sequence (Q9Y4D2 whole entry): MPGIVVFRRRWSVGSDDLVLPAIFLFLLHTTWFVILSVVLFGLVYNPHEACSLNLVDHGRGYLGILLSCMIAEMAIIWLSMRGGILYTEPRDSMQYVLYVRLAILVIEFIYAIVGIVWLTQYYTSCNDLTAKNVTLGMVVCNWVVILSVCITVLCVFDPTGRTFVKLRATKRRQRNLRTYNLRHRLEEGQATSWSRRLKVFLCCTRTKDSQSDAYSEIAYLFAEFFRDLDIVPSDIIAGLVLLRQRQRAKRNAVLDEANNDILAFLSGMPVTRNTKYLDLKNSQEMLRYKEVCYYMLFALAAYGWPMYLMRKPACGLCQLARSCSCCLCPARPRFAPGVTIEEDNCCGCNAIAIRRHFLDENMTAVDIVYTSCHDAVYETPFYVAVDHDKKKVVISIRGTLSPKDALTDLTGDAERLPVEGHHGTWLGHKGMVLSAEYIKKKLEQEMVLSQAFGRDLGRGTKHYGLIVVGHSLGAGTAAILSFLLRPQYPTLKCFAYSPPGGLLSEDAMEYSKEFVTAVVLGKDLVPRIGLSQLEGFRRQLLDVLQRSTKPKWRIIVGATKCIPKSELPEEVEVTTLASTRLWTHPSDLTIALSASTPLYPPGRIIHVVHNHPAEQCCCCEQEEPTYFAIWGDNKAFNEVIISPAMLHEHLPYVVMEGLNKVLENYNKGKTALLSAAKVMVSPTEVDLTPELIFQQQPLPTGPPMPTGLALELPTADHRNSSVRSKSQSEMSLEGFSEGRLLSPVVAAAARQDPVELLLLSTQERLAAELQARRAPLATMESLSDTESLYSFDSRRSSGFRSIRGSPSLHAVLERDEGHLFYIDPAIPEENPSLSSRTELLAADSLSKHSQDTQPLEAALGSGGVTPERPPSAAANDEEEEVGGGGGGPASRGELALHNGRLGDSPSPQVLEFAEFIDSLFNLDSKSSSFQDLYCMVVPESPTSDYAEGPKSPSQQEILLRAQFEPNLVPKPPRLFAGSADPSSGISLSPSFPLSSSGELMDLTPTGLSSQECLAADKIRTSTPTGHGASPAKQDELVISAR
How it was run: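 COS cells overexpressing DAGLα were harvested in Tris-HCl pH 7, Dounce-homogenized and spun at 800 g then 10 000 g at 4 °C. The 10 000 g membrane fraction was incubated with sn-1-[14C]oleoyl-2-arachidonoyl-glycerol in 50 mM Tris-HCl with 1 mM CaCl2, pH 7.0, for 20 min at 37 °C. Lipids were extracted with CHCl3/MeOH 2:1 and separated by silica TLC (CHCl3/MeOH/NH4OH 85/15/1). [14C]Oleic acid bands were β-counted.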

[3] = target: T2, Fatty-acid amide hydrolase 1 (Rattus norvegicus, UniProt P97612); experiment: Inhibition of FAAH mediated [14C]anandamide hydrolysis in rat brain after 30 mins; format: tissue-based
T2 sequence (P97612 whole entry): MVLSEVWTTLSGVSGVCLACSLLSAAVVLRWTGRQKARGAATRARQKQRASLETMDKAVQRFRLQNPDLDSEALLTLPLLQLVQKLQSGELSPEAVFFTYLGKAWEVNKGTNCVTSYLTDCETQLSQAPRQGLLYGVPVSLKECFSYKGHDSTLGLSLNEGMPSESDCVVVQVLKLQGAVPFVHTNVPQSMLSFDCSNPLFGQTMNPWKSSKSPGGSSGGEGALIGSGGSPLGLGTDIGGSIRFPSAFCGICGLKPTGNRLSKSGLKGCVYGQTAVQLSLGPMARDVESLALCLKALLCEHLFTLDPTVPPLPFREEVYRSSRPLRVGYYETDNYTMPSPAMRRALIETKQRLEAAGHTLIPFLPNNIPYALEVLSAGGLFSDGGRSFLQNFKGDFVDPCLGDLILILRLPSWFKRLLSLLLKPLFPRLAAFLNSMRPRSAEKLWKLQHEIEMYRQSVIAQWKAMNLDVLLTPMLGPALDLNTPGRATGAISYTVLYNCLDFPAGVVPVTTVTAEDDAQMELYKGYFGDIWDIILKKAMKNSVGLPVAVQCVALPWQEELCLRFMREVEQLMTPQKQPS
How it was run: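 Rat brain membranes incubated with test compounds and [14C]anandamide in 50 mM Tris-HCl, pH 9, for 30 min at 37 °C. After extraction with 2 volumes CHCl3/MeOH 2:1, [14C]ethanolamine in the aqueous phase was scintillation-counted. IC50 was taken as the concentration giving 50% inhibition of hydrolysis.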

RBL-2H3 [4] = experiment: Inhibition of [14C]anandamide uptake in rat RBL-2H3 cells preincubated 10 mins before addition of [14C]anandamide; format: functional, cell-based; design: inhibition (INH): concentration or dose not given beside the values; settings: for IC50: Rattus norvegicus, RBL-2H3
How it was run: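 Intact RBL-2H3 cells were pre-exposed to inhibitor at varying concentrations for 10 min, then given [14C]anandamide (10,000 cpm) for 90 s at 37 °C. Uptake was taken as the residual label in the medium after CHCl3/CH3OH 2:1 extraction, read by scintillation counting of the organic phase. Non-specific binding was defined with excess unlabelled anandamide. IC50 was calculated from the inhibition data.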

RBL-2H3 [5] = experiment: Inhibition of [14C]anandamide uptake in rat RBL-2H3 cells at 0.1 uM preincubated 10 mins before addition of [14C]anandamide; format: functional
How it was run: (§1)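 RBL-2H3 cells were given inhibitor at 0.1 or 1 µM for 10 min, then [14C]anandamide (10,000 cpm) for 90 s at 37 °C. Uptake was read as residual medium label in the organic extract, and [14C]ethanolamine was counted in the aqueous phase in the same experiment. Results are % inhibition of uptake, N=4.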

RBL-2H3 [6] = experiment: Inhibition of [14C]anandamide uptake in rat RBL-2H3 cells at 1 uM preincubated 10 mins before addition of [14C]anandamide; format: functional; how it was run: as §1
[7] = target: T3, Fatty-acid amide hydrolase 1 (Rattus norvegicus) (UniProt P97612); experiment: Inhibition of FAAH mediated [14C]anandamide hydrolysis in rat RBL-2H3 cells at 1 uM after 30 mins
T3 sequence (whole entry): T2 sequence (P97612 whole entry)

[8] = target: T3, Fatty-acid amide hydrolase 1 (Rattus norvegicus); experiment: Inhibition of FAAH mediated [14C]anandamide hydrolysis in rat RBL-2H3 cells at 0.1 uM after 30 mins
Monocyte = experiment: Inhibition of anandamide uptake in human monocytes; format: functional, cell-based

| Compound | IC50 [1] | IC50 [2] | IC50 [3] | inhibition (INH) (RBL-2H3 [4]) | IC50 (RBL-2H3 [4]) | inhibition at 0.1 µM (RBL-2H3 [5]) | inhibition at 1 µM (RBL-2H3 [6]) | inhibition [7] | inhibition [8] | IC50 (Monocyte) |
| --- | --- | --- | --- | --- | --- | --- | --- | --- | --- | --- |
| CN(C)C(=O)n1nnc(CCc2ccccc2)n1 | 480 nM | 600 nM | 3.5 nM | 10.9% | > 10000 nM | – | – | – | – | – |
| CN(C)C(=O)n1nnc(CNC(=O)CCCCCCc2ccccc2)n1 | > 10000 nM | 10000 nM | 2.1 nM | 30% | > 10000 nM | – | – | – | – | – |
| CN(C)C(=O)n1nnnc1CCc1ccccc1 | 10000 nM | 10000 nM | 5.4 nM | 15.8% | > 10000 nM | – | – | – | – | – |
| CN(C)C(=O)n1nnc(CNC(=O)CCCCCCCc2ccccc2)n1 | 10000 nM | 10000 nM | 3.2 nM | 18.8% | > 10000 nM | – | – | – | – | – |
| CN(C)C(=O)n1nnnc1CCCc1ccccc1 | 10000 nM | 10000 nM | 2.7 nM | 18% | > 10000 nM | – | – | – | – | – |
| CN(C)C(=O)n1nnnc1CNC(=O)CCCCCCCc1ccccc1 | 40 nM | 570 nM | 10 nM | 37.5% | > 10000 nM | – | – | – | – | – |
| CN(C)C(=O)n1nnc(CCCc2ccccc2)n1 | 110 nM | 500 nM | 3.2 nM | 16% | > 10000 nM | – | – | – | – | – |
| CN(C)C(=O)n1nnc(CNC(=O)c2ccc(N=[N+]=[N-])c(I)c2)n1 | > 10000 nM | 4400 nM | 25 nM | 9% | > 1000 nM | – | – | – | – | – |
| CN(C)C(=O)n1nnc(Cc2ccc(-c3ccccc3)cc2)n1 | 20 nM | 510 nM | 33 nM | – | 998 nM | – | – | – | – | – |
| CN(C)C(=O)n1nnnc1Cc1ccc(-c2ccccc2)cc1 | 8100 nM | > 10000 nM | 2.1 nM | – | 15 nM | 66.5% | 74.2% | 36.7% | 41.1% | – |
| CN(C)C(=O)n1nnnc1CNC(=O)c1cccc(-c2ccccc2)c1 | 850 nM | 340 nM | 32 nM | – | 90 nM | – | – | – | – | – |
| CN(C)C(=O)n1nnnc1CNC(=O)CCCCCCc1ccccc1 | 20 nM | 200 nM | 3.7 nM | – | 851 nM | – | – | – | – | – |
| CN(C)C(=O)n1nnnc1CNC(=O)c1ccc(N=[N+]=[N-])c(I)c1 | 350 nM | 130 nM | 23 nM | 32.4% | > 1000 nM | – | – | – | – | – |
| C=CCOc1ccc(CN(C/C=C/c2ccccc2)CCCC)cc1 | – | – | – | – | – | – | – | – | – | 90 nM |
| CN(C)C(=O)n1nnc(CNC(=O)c2ccc(-c3ccccc3)cc2)n1 | > 10000 nM | > 10000 nM | 6 nM | – | 985 nM | – | – | – | – | – |
| CN(C)C(=O)n1nnc(CNC(=O)c2cccc(-c3ccccc3)c2)n1 | 10000 nM | > 10000 nM | 23 nM | 23% | > 10000 nM | – | – | – | – | – |
